This note sets out measurements from ChEMBL document CHEMBL1156771, “Synthesis and antimalarial evaluation of 1, 3, 5-trisubstituted pyrazolines” (Eur J Med Chem, 2010).

Structures are written as SMILES. Activity calls are given as the source filed them. The rule behind the calls is not given here.

The subject of data set [1] is Plasmodium falciparum. The data set can be described thus: Antiplasmodial activity against chloroquine-sensitive Plasmodium falciparum MRC-02 infected in human erythrocyte assessed as inhibition of schizont maturation after 24 hrs. It counts as functional, organism-based. The note with it: MRC-02, 24 h. The method in brief:
(§1)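 Sorbitol-synchronised ring-stage culture in human B+ erythrocytes, in RPMI-1640 with 25 mM HEPES, 10% AB+ serum and 0.2% bicarbonate under 5% CO2. Parasitaemia was set at 1–1.5%. Cultures were exposed to two-fold serial dilutions for 24 h at 37 °C (ethanol ≤0.5% final), duplicate wells per dose. Schizonts per 100 asexual parasites were counted on Giemsa smears. Inhibition = (1−Nt/Nc)×100.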

Data set [2] in a line: Selectivity ratio, CC50 for human HeLa cells to IC50 for Plasmodium falciparum RKL09. The class given is ADME, cell-based. The following applies: read-out: Ratio CC50/IC50. The method in brief: (§2)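 The IC50 came from sorbitol-synchronized ring-stage cultures at 1–1.5% parasitemia in human B+ erythrocytes in RPMI-1640/HEPES with 10% AB+ serum, given two-fold dilutions (ethanol ≤0.5% final). Cultures ran 24 h at 37 °C in duplicate, and schizonts per 100 asexual parasites were counted on Giemsa smears.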

Data set [3] is described as follows: Inhibition of beta-hematin formation by BHIA assay. The class given is functional. The method in brief: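 Compounds (6 to 0.3 mM) were incubated with hematin in the presence of glacial acetic acid at 37 °C for 24 h. Water or ethanol served as controls. The pellet was washed with DMSO to remove unconverted hematin, and the remaining β-hematin was dissolved in 0.1 N NaOH. Absorbance was read at 405 nm to derive BHIA50.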

The nature of data set [4]: Selectivity ratio of CC50 for human HeLa cells to IC50 for Plasmodium falciparum MRC-02. The class given is ADME, cell-based. The following applies: read-out: Ratio CC50/IC50. The method in brief: as §2
Data set [5] is described as follows: Cytotoxicity against human HeLa cells after 72 hrs by neutral red uptake assay. The class given is cell-based. The method in brief: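 HeLa cells grown in EMEM with 10% FBS were seeded at 2×10^3 per well and left overnight at 37 °C, 5% CO2. They were exposed to two-fold serial dilutions from DMSO stocks (DMSO ≤0.1%) in duplicate for 72 h. Cells were fixed in glutaraldehyde, stained with 0.2% neutral red and lysed in acid ethanol, then read at 550 nm against DMSO controls. The value reported is MNTD, the highest concentration giving 100% survival.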

Data set [6] has as its system Plasmodium falciparum. The data set can be described thus: Antiplasmodial activity against chloroquine-resistant Plasmodium falciparum RKL09 infected in human erythrocyte assessed as inhibition of schizont maturation after 24 hrs. The class given is functional, organism-based. The following applies: RKL09, 24 h. The method in brief: as §1
The test system of data set [7] is Plasmodium berghei. The data set can be described thus: Antimalarial activity against Plasmodium berghei ANKA infected in Swiss albino mice (Mus musculus) assessed as suppression of parasitemia at 8 mg/kg/day, perorally for 4 days. The class given is functional. The note with it: route oral. The method in brief: (§3)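 Peters' 4-day suppressive test in male Swiss albino mice (18–20 g), five per group. Mice were infected intraperitoneally with about 30% P. berghei-infected donor erythrocytes, then dosed orally 4 h later and on days 0–3. Controls received the suspending solvent. Giemsa-stained tail smears were read on days 4 and 7; % suppression was calculated against controls. Survival was followed for 28 days for MST.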

Data set [8] relates to Plasmodium berghei. The data set can be described thus: Antimalarial activity against Plasmodium berghei ANKA infected in Swiss albino mice (Mus musculus) assessed as mean survival time at 8 mg/kg/day, perorally for 4 days measured after 28 days. It counts as functional, organism-based. The method in brief:
as §3

The subject of data set [9] is Plasmodium berghei. Description: Antimalarial activity against Plasmodium berghei ANKA infected in Swiss albino mice (Mus musculus) assessed as mean survival time at 25 mg/kg/day, perorally for 4 days measured after 28 days. The class given is functional. The following applies: route oral. The method in brief:
(§4)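 Peters 4-day suppressive test in male Swiss albino mice (18–20 g), groups of five. Mice inoculated intraperitoneally with P. berghei ANKA-infected erythrocytes from a donor mouse. Oral dosing began 4 h later and was given once daily on days 0–3. Vehicle controls received the suspending solvent. Mean survival time was taken from deaths over a 28-day observation period.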

Data set [10] relates to Plasmodium berghei. Description: Antimalarial activity against Plasmodium berghei ANKA infected in Swiss albino mice (Mus musculus) assessed as suppression of parasitemia at 50 mg/kg/day, perorally for 4 days. It counts as functional. The note with it: route oral. The method in brief:
as §3

Data set [11] has as its system Plasmodium berghei. Description: Antimalarial activity against Plasmodium berghei ANKA infected in Swiss albino mice (Mus musculus) assessed as suppression of parasitemia at 25 mg/kg/day, perorally for 4 days. The note with it: route oral. It counts as functional. The method in brief: as §3
The subject of data set [12] is Plasmodium berghei. The data set can be described thus: Antimalarial activity against Plasmodium berghei ANKA infected in Swiss albino mice (Mus musculus) assessed as mean survival time at 50 mg/kg/day, perorally for 4 days measured after 28 days. The class given is functional. The note with it: route oral. The method in brief:
as §4

Consider `O=C(c1cccnc1)N1N=C(c2ccc(O)cc2)CC1c1cccc(Br)c1` (centres undefined), for which the IC50 (usually the concentration that inhibits the measured activity by half) in the data set on Plasmodium falciparum [1] stood at 0.026 µM; in data set [3], 2060 µM; with Plasmodium falciparum [6] it was 0.0786 µM. Also, the values for the selectivity ratio in data set [2] and in [4] were 39 and 118, respectively. The compound also displayed an MNTC at 72 h in data set [5] of 3060 nM.

As for `O=C(c1cccnc1)N1N=C(c2ccc(O)cc2)CC1c1ccccc1` (centres undefined), the values for the 50% inhibitory concentration (IC50) (in the data set on Plasmodium falciparum [1]; in data set [3]; in the data set with Plasmodium falciparum [6]) were 0.0304 µM, 1580 µM and 0.131 µM, respectively. The figures for the selectivity ratio in data set [2] and in data set [4] were 14.4 and 61.7, respectively. In addition, the MNTC at 72 h in [5] was determined as 1880 nM.

As to `Cc1ccc(C2CC(c3ccc(O)cc3)=NN2C(=O)c2cccnc2)cc1` (centres undefined), the IC50 with Plasmodium falciparum [1] was 0.0555 µM; in data set [3], 1570 µM; in the data set with Plasmodium falciparum [6], 0.0887 µM. The selectivity ratio in data set [2] was 24.6; in data set [4], 39.4. The same compound returned an MNTC at 72 h in data set [5] of 2190 nM.

Turning to `CCN(CC)CCCC(C)Nc1ccnc2cc(Cl)ccc12.O=P(O)(O)O.O=P(O)(O)O` (centres undefined) [CHLOROQUINE PHOSPHATE], the Activity in the data set on Plasmodium berghei [7] was determined as 100%. The outcome in the data set with Plasmodium berghei [8] was Active. The IC50 in data set [3] worked out at 1890 µM. The MNTC at 72 h in [5] was 66200 nM.

Take `COc1cc(C2CC(c3ccc(O)cc3)=NN2C(=O)c2cccnc2)cc(OC)c1OC` (centres undefined): the IC50 is 0.0265 µM in the data set on Plasmodium falciparum [1], 1700 µM in [3] and 0.0425 µM in the data set on Plasmodium falciparum [6]. Moreover, the Activity in the data set on Plasmodium berghei [9] was determined as 9 days; in the data set with Plasmodium berghei [10], 43.7%; in the data set on Plasmodium berghei [11] it was 32.78%; with Plasmodium berghei [12], 11 days. Also, the selectivity ratio in [2] is 19.5; in [4] it was 31.2. In data set [5], this compound had an MNTC at 72 h of 828 nM.

In the case of `O=C(c1cccnc1)N1N=C(c2ccc(O)cc2)CC1c1ccccc1Br` (centres undefined), the results for the IC50 (with Plasmodium falciparum [1]; in data set [3]; in the data set with Plasmodium falciparum [6]) were 0.0272 µM, 1820 µM and 0.064 µM, respectively. Besides, the Activity in the data set with Plasmodium berghei [9] was determined as 9 days; in the data set with Plasmodium berghei [10], 47.52%; in the data set on Plasmodium berghei [11], 34.98%; in the data set on Plasmodium berghei [12], 10.3 days. Further, the figures for the selectivity ratio in data set [2] and in data set [4] were 59.6 and 140, respectively. In addition, the MNTC at 72 h in data set [5] is 3810 nM.

In the case of `Cc1ccccc1C1CC(c2ccc(O)cc2)=NN1C(=O)c1cccnc1` (centres undefined), the figures for the IC50 (with Plasmodium falciparum [1]; in data set [3]; with Plasmodium falciparum [6]) were 0.0625 µM, 2430 µM and 0.102 µM, respectively. Also, the selectivity ratio came to 17.8 in data set [2] and 29 in [4]. Moreover, the MNTC at 72 h in data set [5] is 1810 nM.

As to `CCOc1ccc(C2CC(c3ccc(O)cc3)=NN2C(=O)c2cccnc2)cc1OC` (centres undefined), the selectivity ratio came to 16.6 in data set [2] and 47.5 in [4]. In addition, in [3], inhibition was half-maximal at 2390 µM (IC50). The MNTC at 72 h in data set [5] was 3560 nM.

As to `O=C(c1cccnc1)N1N=C(c2ccc(O)cc2)CC1c1cccc([N+](=O)[O-])c1` (centres undefined), the results for the IC50 (in the data set on Plasmodium falciparum [1]; in [3]; with Plasmodium falciparum [6]) were 0.106 µM, 2070 µM and 0.423 µM, respectively. The selectivity ratio in [2] stood at 8.85; in data set [4], 35.2. In addition, in data set [5], the MNTC at 72 h was 3750 nM.

As to `O=C(c1cccnc1)N1N=C(c2ccc(O)cc2)CC1c1ccc(Cl)cc1Cl` (centres undefined), the results for the concentration for half-maximal inhibition (IC50) (in the data set on Plasmodium falciparum [1]; in [3]; in the data set with Plasmodium falciparum [6]) were 0.0375 µM, 1530 µM and 0.068 µM, respectively. Further, the Activity in the data set with Plasmodium berghei [9] turned out to be 11.6 days; in the data set on Plasmodium berghei [10], 68.93%; in the data set with Plasmodium berghei [11], 60.55%; with Plasmodium berghei [12], 13.2 days. The selectivity ratio came out at 18.4 in data set [2] and 33.3 in data set [4]. The MNTC at 72 h in data set [5] was found to be 1250 nM.

With `COc1ccc(Br)cc1C1CC(c2ccc(O)cc2)=NN1C(=O)c1cccnc1` (centres undefined), the IC50 in the data set with Plasmodium falciparum [1] worked out at 0.0495 µM; in [3], 1890 µM; with Plasmodium falciparum [6], 0.242 µM. The selectivity ratio in data set [2] was determined as 11; in [4], 53.7. In data set [5], this compound showed an MNTC at 72 h of 2660 nM.
